Reference: ChEMBL document CHEMBL1165965, “Synthesis and structure-activity relationships of 1,2,3,4-tetrahydropyrido[2,3-b]pyrazines as potent and selective inhibitors of the anaplastic lymphoma kinase” (Bioorg Med Chem, 2010)

Tests used:
[1] = target: T1, Ephrin type-A receptor 1 (Homo sapiens) (UniProt P21709); experiment: Inhibition of EPHA1 at 1 uM
T1 sequence (whole entry): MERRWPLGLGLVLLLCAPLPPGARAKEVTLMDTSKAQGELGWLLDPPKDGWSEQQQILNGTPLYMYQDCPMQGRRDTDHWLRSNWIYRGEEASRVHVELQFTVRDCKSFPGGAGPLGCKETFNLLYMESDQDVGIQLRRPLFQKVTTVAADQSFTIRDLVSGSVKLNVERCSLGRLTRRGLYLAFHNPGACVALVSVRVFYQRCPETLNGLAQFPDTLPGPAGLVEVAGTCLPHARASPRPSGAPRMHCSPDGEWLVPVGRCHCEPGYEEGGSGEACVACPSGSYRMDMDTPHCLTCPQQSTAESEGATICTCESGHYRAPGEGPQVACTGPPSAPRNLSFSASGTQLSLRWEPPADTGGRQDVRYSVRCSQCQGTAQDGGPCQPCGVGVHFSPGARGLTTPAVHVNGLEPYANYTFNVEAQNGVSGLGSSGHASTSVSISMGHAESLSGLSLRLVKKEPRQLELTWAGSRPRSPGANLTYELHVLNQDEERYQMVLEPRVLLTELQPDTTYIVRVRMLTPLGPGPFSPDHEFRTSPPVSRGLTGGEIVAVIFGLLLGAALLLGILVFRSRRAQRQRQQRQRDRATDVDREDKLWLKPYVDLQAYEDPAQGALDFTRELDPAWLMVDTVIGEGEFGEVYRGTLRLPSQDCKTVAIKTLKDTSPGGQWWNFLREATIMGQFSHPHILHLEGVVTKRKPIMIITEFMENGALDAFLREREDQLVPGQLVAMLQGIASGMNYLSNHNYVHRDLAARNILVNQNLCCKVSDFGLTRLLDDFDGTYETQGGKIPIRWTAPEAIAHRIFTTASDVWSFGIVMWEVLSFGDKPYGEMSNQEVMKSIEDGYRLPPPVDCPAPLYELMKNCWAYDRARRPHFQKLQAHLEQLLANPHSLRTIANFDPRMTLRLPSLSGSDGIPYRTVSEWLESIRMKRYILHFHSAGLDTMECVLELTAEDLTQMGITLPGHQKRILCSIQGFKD
Outline: (§1)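 Single-concentration screen using Ambit Bioscience KINOMEscan technology across a panel of 250–400 kinases. Per-kinase inhibition from this screen was summarized as S(90), the fraction of kinases inhibited by more than 90%.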

[2] = system: Phosphatidylinositol 4,5-bisphosphate 3-kinase catalytic subunit alpha isoform (Homo sapiens), P42336 [H1047L]; experiment: Inhibition of PIK3CA H1047L mutant at 1 uM
[3] = target: NT-3 growth factor receptor (Homo sapiens) (UniProt Q16288); experiment: Inhibition of TRKC at 1 uM
[4] = system: Proto-oncogene tyrosine-protein kinase receptor Ret (Homo sapiens), P07949 [V804M]; experiment: Inhibition of RET V804M mutant at 1 uM
[5] = target: Casein kinase I isoform epsilon (Homo sapiens) (UniProt P49674); experiment: Inhibition of CSNK1E at 1 uM; outline: as §1
[6] = target: T2, Serine/threonine-protein kinase BRSK1 (Homo sapiens) (UniProt Q8TDC3); experiment: Inhibition of BRSK1 at 1 uM
T2 sequence (whole entry): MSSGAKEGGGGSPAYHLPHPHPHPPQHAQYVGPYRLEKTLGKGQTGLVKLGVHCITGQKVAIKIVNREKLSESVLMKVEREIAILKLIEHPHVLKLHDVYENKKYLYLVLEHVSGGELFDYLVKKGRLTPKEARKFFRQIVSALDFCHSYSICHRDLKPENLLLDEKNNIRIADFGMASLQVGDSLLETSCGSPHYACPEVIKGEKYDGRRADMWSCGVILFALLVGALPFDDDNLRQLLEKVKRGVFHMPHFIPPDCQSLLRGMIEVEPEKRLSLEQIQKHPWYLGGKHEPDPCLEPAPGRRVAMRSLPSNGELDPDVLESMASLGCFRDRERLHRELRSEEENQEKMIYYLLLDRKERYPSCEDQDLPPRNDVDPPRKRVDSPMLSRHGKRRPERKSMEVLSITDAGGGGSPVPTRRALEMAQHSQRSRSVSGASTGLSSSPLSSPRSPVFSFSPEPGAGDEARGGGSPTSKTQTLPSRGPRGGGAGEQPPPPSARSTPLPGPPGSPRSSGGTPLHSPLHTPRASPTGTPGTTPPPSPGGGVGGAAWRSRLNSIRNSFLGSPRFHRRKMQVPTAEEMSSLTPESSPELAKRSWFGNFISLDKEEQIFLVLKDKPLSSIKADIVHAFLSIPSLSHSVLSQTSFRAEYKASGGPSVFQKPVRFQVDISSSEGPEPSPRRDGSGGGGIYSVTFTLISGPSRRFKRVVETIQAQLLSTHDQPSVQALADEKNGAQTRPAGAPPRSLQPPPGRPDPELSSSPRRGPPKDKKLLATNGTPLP
Outline: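 Ambit KINOMEscan screen at a single concentration across a 250–400 kinase panel, recorded as percent inhibition. Selectivity was expressed as S(90), the fraction of kinases inhibited >90%.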

[7] = system: Proto-oncogene tyrosine-protein kinase receptor Ret (Homo sapiens), P07949 [M918T]; experiment: Inhibition of RET M918T mutant at 1 uM
[8] = target: T3, Dual specificity protein kinase TTK (Homo sapiens) (UniProt P33981); experiment: Inhibition of TTK at 1 uM
T3 sequence (whole entry): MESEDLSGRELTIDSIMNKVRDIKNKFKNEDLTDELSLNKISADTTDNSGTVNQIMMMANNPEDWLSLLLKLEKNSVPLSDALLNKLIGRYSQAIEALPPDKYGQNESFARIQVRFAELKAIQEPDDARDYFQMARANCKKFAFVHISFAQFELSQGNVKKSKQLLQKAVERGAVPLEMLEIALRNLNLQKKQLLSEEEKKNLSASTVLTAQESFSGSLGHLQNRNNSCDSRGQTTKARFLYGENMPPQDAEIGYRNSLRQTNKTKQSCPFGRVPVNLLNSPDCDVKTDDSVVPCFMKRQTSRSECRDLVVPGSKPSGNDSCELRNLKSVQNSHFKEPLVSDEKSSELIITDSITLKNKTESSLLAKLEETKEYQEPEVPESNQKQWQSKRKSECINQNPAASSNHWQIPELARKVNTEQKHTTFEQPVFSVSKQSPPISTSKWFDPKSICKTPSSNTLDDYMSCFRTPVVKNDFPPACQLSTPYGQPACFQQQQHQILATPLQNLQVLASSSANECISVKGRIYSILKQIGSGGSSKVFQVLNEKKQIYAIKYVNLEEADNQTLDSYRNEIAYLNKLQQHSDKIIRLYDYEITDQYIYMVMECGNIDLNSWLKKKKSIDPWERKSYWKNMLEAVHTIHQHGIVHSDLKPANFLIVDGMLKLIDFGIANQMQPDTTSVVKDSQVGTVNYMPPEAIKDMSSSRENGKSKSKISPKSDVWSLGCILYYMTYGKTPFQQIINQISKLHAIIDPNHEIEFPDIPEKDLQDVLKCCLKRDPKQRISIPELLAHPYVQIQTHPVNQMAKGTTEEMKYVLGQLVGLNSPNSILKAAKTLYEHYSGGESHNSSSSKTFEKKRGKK

Chain of NT-3 growth factor receptor (Homo sapiens) (Q16288 32-839 limits assumed): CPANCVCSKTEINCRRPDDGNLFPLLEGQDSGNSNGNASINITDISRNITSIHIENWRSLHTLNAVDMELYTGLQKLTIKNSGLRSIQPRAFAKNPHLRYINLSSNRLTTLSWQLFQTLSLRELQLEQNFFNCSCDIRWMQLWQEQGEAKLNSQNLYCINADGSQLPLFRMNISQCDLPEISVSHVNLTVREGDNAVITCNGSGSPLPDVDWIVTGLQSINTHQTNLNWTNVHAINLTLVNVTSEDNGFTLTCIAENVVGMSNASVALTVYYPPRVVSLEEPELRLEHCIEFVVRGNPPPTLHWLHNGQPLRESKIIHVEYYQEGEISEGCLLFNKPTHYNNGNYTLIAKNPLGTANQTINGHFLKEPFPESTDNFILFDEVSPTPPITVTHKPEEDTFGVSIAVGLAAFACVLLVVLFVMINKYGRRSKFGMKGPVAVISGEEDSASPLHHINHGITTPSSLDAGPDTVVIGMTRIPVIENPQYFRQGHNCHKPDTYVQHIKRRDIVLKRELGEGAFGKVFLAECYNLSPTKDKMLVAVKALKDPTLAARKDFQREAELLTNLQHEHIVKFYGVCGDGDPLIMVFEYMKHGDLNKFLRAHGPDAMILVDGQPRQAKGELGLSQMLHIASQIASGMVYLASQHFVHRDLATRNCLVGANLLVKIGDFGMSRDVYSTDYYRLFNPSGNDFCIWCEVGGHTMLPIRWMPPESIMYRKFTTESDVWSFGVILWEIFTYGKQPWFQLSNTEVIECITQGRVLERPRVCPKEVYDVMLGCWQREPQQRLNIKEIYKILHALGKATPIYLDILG
Chain of Proto-oncogene tyrosine-protein kinase receptor Ret (Homo sapiens), P07949 [M918T] (P07949 whole entry M918T): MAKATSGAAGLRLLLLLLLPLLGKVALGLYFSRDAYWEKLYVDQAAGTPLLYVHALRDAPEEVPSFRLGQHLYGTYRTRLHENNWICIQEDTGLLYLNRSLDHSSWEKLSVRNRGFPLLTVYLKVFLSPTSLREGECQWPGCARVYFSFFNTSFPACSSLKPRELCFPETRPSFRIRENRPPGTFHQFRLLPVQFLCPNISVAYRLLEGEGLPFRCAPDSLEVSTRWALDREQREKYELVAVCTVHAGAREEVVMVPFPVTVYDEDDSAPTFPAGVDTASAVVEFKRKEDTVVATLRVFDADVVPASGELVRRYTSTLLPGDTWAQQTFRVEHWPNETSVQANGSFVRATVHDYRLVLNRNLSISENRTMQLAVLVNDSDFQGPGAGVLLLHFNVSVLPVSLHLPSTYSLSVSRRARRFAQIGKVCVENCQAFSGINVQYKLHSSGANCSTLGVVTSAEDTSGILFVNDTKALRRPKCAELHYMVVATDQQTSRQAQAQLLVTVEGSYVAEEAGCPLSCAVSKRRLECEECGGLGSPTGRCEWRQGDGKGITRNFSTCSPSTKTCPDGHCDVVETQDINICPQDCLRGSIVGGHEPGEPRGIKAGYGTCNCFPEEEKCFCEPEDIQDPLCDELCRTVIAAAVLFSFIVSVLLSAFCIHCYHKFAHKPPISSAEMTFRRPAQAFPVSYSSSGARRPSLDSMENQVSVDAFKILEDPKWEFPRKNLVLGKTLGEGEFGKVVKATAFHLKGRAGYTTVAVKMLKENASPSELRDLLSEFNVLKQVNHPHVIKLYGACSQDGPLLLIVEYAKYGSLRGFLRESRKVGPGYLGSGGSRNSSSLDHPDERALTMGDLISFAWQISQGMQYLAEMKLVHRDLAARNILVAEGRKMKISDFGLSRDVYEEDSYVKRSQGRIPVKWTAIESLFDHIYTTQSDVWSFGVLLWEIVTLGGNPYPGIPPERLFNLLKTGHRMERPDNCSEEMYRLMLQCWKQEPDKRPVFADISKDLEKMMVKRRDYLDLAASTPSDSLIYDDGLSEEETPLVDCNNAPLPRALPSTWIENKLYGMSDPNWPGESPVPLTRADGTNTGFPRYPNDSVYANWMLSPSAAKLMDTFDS
Chain of Casein kinase I isoform epsilon (Homo sapiens) (P49674 whole entry, looked up, canonical isoform): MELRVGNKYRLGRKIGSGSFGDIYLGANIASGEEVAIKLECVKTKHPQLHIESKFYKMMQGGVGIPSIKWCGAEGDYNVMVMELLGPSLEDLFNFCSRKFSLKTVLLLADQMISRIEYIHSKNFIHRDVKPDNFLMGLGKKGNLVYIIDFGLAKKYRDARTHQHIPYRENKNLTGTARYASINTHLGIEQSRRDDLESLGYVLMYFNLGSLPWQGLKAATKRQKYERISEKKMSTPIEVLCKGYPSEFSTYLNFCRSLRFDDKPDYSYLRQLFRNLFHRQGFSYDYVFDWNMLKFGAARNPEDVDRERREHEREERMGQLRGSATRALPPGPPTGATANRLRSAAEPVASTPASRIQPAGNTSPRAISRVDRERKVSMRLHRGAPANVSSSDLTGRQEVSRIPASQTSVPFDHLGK
Chain of Proto-oncogene tyrosine-protein kinase receptor Ret (Homo sapiens), P07949 [V804M] (P07949 whole entry V804M, canonical isoform): as the sequence (P07949 whole entry M918T) above, with V804M, T918M counted along it
Chain of Phosphatidylinositol 4,5-bisphosphate 3-kinase catalytic subunit alpha isoform (Homo sapiens), P42336 [H1047L] (P42336 whole entry H1047L, canonical isoform): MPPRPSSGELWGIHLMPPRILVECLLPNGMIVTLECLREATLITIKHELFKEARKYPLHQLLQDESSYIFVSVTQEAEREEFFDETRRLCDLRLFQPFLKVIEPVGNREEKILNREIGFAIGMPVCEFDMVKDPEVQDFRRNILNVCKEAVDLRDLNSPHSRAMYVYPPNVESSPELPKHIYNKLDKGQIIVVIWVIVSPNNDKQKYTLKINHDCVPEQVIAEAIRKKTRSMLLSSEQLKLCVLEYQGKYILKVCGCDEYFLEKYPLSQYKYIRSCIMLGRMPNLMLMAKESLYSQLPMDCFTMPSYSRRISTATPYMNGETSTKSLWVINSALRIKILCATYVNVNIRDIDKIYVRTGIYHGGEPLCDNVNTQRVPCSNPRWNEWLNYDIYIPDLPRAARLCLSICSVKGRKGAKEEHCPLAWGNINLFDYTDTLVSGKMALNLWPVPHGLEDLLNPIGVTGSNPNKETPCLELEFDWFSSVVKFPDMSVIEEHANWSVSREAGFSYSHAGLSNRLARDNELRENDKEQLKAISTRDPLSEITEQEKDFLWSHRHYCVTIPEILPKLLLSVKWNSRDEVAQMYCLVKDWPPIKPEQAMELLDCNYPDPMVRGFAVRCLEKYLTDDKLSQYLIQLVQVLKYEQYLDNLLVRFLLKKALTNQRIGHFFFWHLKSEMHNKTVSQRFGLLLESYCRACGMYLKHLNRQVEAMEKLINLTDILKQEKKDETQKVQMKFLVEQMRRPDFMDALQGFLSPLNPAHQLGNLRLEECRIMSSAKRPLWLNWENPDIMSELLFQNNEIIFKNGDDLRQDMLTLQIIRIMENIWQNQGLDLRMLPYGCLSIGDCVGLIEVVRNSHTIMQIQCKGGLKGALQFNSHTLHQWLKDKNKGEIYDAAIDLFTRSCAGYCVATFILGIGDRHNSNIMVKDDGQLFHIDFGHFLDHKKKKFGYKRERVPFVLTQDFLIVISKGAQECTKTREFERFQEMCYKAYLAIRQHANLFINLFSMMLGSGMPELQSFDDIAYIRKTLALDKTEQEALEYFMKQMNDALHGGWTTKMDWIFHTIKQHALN

SMILES | inhibition [1] [%] | inhibition [2] [%] | inhibition [3] [%] | inhibition [4] [%] | inhibition [5] [%] | inhibition [6] [%] | inhibition [7] [%] | inhibition [8] [%]
CN1CCN(c2ccc(-c3cnc4c(c3)N(Cc3cc(F)ccc3F)CCN4)cn2)CC1 | 62.1 | < 50 | < 50 | < 50 | < 50 | < 50 | < 50 | < 50
CC(=O)N1CCN(c2cc(-c3cnc4c(c3)N(Cc3cc(Cl)ccc3C(F)(F)F)CCN4)ccn2)CC1 | < 50 | < 50 | < 50 | < 50 | < 50 | < 50 | < 50 | < 50
CN1CCN(c2ccc(-c3cnc4c(c3)N(Cc3c(F)ccc(F)c3Cl)CCN4)cn2)CC1 | < 50 | < 50 | < 50 | < 50 | < 50 | < 50 | < 50 | < 50
FC(F)(F)c1ccc(Cl)cc1CN1CCNc2ncc(-c3ccnc(N4CCNCC4)c3)cc21 | < 50 | < 50 | < 50 | 76 | < 50 | < 50 | 67 | < 50
CN1CCN(c2ccc(-c3cnc4c(c3)N(Cc3cc(Cl)ccc3Cl)CCN4)cn2)CC1 | < 50 | < 50 | < 50 | < 50 | < 50 | < 50 | < 50 | < 50
O=C(c1ccc(-c2cnc3c(c2)N(Cc2cc(Cl)ccc2C(F)(F)F)CCN3)cc1)N1CCC(N2CCCC2)CC1 | 81 |  | < 50 |  | < 50 | < 50 |  | < 50
O=C(O)c1ccc(-c2cnc3c(c2)N(Cc2cc(Cl)ccc2C(F)(F)F)CCN3)cc1 | < 50 |  | < 50 |  | < 50 | < 50 |  | < 50
CN1CCN(c2ccc(-c3cnc4c(c3)N(Cc3cc(Cl)ccc3C(F)(F)F)CCN4)cn2)CC1 | < 50 | < 50 | < 50 | < 50 | < 50 | < 50 | < 50 | < 50
O=C(c1ccc(-c2cnc3c(c2)N(Cc2cc(Cl)ccc2C(F)(F)F)CCN3)cc1)N1CCCCC1 | < 50 |  | < 50 |  | < 50 | < 50 |  | < 50
COC1CCN(C(=O)c2ccc(-c3cnc4c(c3)N(Cc3cc(Cl)ccc3C(F)(F)F)CCN4)cc2)CC1 | < 50 |  | < 50 |  | < 50 | < 50 |  | < 50
